Source: the EternaBench riboswitch data

System: MS2 coat protein
Assay: apparent Kd, MS2 coat protein; higher = weaker binding; RNA-MaP array; FMN 200 µM where present
How it was run: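 Stalled E. coli RNA polymerase transcribed each design on Illumina sequencing-chip clusters. The clusters were titrated with SNAP-549-labelled MS2 coat protein, starting at 0.7 or 1.5 nM and doubling up to 3 µM, first without ligand and then with constant ligand, in 100 mM Tris-HCl pH 7.5, 80 mM KCl, 4 mM MgCl2, BSA, DTT, yeast tRNA and Tween-20. Green signal was normalised to red-channel RNA signal and to the control-cluster median Fmax. The apparent Kd is the median of filtered binding-curve fits made for each cluster.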

[1] = designed as: OFF switch for flavin mononucleotide, no ligand
[2] = ligand present: flavin mononucleotide, designed as: OFF switch for flavin mononucleotide
[3] = designed as: ON switch for flavin mononucleotide, no ligand
[4] = ligand present: flavin mononucleotide, designed as: ON switch for flavin mononucleotide

Sequence | apparent Kd [1] [nM] | apparent Kd [2] [nM] | apparent Kd [3] [nM] | apparent Kd [4] [nM]
AUAAUUUUAUAUUUAUUUUUAUUCAGAAGGCAUAACAUGAGGAUCACCCAUGUAAAUUAAUGUUAUGAGGAUAUGAUUUGGUUA | 26.2 | 123 |  | 
GUUGCUAUCGGAGGAUAUUCAUACCGGAAACGGACAUGAGGAUCACCCAUGUCGCGAAAGCGUUGGGAGAAGGCCGAUAGCAAC |  |  | 248 | 21.4
CCUCCACAUGAGGAUCACCCAUGUCAGGAUAUCGUGUGUGCGUUUUCGGUCUUUCGCGCGAGAAGGGACGACUG | 30.2 | 33 |  | 
GUAGCACAAGUUAACAUGAGGAUCACCCAUGUCAGAAGACAUGAGGAUAUGGAUGUGAAGAUAAUCCAGAAGGCAUAAUGCUAA |  |  | 774 | 131
GUCACACACCGCUCCGUGUCUGACAUGAGGAUCACCCAUGUGAGAAGGUAGCGUCGCAGUAACGUUAAGGAUAUCACGUACAGA | 7.04 | 7.4 |  | 
UACAUAAAUGAAGGAUAUCGAUAUCCAACAUGAGGAUCACCCAUGUUGAGGAUCACCCAUGUAAAUGAGAAGGUUAACAUAACU |  |  | 70.5 | 73.5
GUGUACGCAGGAUAUACAUGAGGAUCACCCAUGUGAAUAAGAUAGAAUAAGAUAAAGUGUAGAAGGGCGAGUGU | 35.2 | 34.9 |  | 
AAACAUGUCCGAGGAUAUCUGGAAACAUUUUCAAGAGAAGGCGGACAUGAGGAUCACCCAUGUCUCUCCUCAUCAAAUCCAAGU | 21.4 | 148 |  | 
GCUAUAGAUGUAGGAUAUGAUAUAGAAGCUAUGUCAGAAGGACAUGAGGAUCACCCAUGUCAAUGGAUGGAGAGAAGAUAUGGC | 64.2 | 69.3 |  | 
AAGUAACAUGAGGAUCACCCAUGUUAGGAUAUCUCGGCCACAGGAUCGCUGUGAAGCCAGAGAAGGAGCGGGUG | 175 | 186 |  | 
UUCGGACUAUCAGGAUAUGGUGUAGCCUAGUAAAGGACAUGAGGAUCACCCAUGUACCAUUGGUGCCAGAAGGGAUGAUCCUAC |  |  | 141 | 55.3
GUCGGAAACGACAAAAGUAGCAUACGAGAAGGCUGAUCCACGACAUGAGGAUCACCCAUGUAUUUAGAGGAUAUUGGAUGCUAC |  |  | 134 | 21.6
CGGCACCAAGGAUAUACAUGAGGAUCACCCAUGUUUUUUGGGCCCUUAAAAUCUACGUGUAGAAGGUGGGUCGA | 49.9 | 56.9 |  | 
ACAUGAUACAAGAAGGAUGAAUUAGAUUUGAUCAUAGGAUAUUGUUAUAUUGUUUACUCUAAUAACAUGAGGAUCACCCAUGUA |  |  | 10.4 | 6.94
AUCGGCUCGUCAGGAUAUACGUCACUGCGUCAGCAGUGUGGUAAGAUCACAUGAGGAUCACCCAUGUAGAAGGGACGAGCUGAU | 13.6 | 268 |  | 
CGUGCGUAUGUGAGGAUAUGCUGGUCCUUGGAUCGGCAGAAGGCACAUGAGGAUCACCCAUGUGGUGUCGUUCC | 42.8 | 274 |  | 
AUAGGAUGAGGUGACGUACAUGAGGAUCACCCAUGUUUGACACAGGAUAUCCCGCGACUUGGUUUGGAGAAGGGUGGCAGACAA | 164 | 119 |  | 
AGAUCGAGUGUGAGGAUAUUGACCGGACGACCCAUCGAGAAGGCACAUGAGGAUCACCCAUGUGAUUCGGUUUA | 15.2 | 32.5 |  | 
UUUAUAAAUUAGAAGGCGUGAUGAAUUACAAUAGACAUGAGGAUCACCCAUGUGUAUUCAUGUCAUGAGGAUAUAGUCAUAUAU |  |  | 47.2 | 19.4
AGUGCCUCGAGAGGAUAUUACAUGAGGAUCACCCAUGUAACAGAGGUGGAAACACCUCUGAAAUGUAAGAAGGCUCGAGGCACA | 19.2 | 31.2 |  | 
ACACUCUAUGCAGGAUAUCGAGCCUGGGCCUUGUUUUUUGUAAACAUGAGGAUCACCCAUGUCUUCGAGAAGGGCAUAACACCG | 372 | 136 |  | 
CGAUUAUUGAUCCAUUUUUUCAACAUGAGGAUCACCCAUGUGCAGGAUAUCGUGAUUAUUAUCAACGAGAAGGGCAAAUUCACG | 49.5 | 145 |  | 
AGCUGGUGACAGCAUCGAGCAAAACAUGAGGAUCACCCAUGUAGAAGGCUGUACGGUUACCGUACAGAGGAUAUACAUAGCUCG | 7.15 | 10 |  | 
UGCCGUGUACAGAAGGGCGACAUGAGGAUCACCCAUGUCUCCUUGUUGGUCGUAGGAUAUGUACCGUGGCUCUCACCUGUGGGA | 5.57 | 6.95 |  | 

Sequence | apparent Kd [1] [nM] | apparent Kd [2] [nM] | apparent Kd [3] [nM] | apparent Kd [4] [nM]
GGUUGACAAAGUCAACCAAUUCGAACAUGAGGAUCACCCAUGUAGGAUAUGCUACUCAAAGAGUAGCAGAAGGACAUGUGCCUU | 34.3 | 188 |  | 
AAAUUUUGUCAAGGAUAUGUAUUAUUGAUUUGAAAACAUGAGGAUCACCCAUGUAUAUGGUGGGAACAGAAGGUGAAUAAGUAA | 202 | 236 |  | 
UCUGUUCAAGGAUAUGCGUAAUGUGUUACGGCACAAGGUCUACAUGAGGAUCACCCAUGUAGAAGGUGAUCAGA | 20.8 | 22.4 |  | 
CUUUUGUGAGGAUAUCAGUAGUAAAGAAAUAAAAUUACUACUGAGAAGGCACAUGAGGAUCACCCAUGUUCCUC | 36.2 | 192 |  | 
AAUAACAGAGGAUAUACUAUUUUAUGUGUUUGUUGUUUUGAACAUGAGGAUCACCCAUGUAGAAGGCUGAAUAA | 22.6 | 25.6 |  | 
CCGCCAAUCGAGAAGGGCCCAUGUGCUACGUCGGCAGGAUAUCGACAUGAGGAUCACCCAUGUUGGCGAUCCUUUUUGGCGAAC | 149 | 108 |  | 
GGAUAGGACAGAGGAUAUACGUGCUAGAGAUACUAGCAAGAUUUCCUCACAUGAGGAUCACCCAUGUAGAAGGCUGUCCUAUCG | 13.2 | 348 |  | 
GCAGCACUUUAAAACAUGAGGAUCACCCAUGUCGAUUGUUAUGAGGAUAUGCAUCGGAUGAAGAUGCAGAAGGCAUUGUGCUGC |  |  | 7.36 | 6.23
AAAUAAAUGACUCAGGAUAUAUCAUAGAAUACAUGAGGAUCACCCAUGUUUUAAUAACAUGUUUGGUAGAAGGGAGUCAAUAAAU |  |  | 80.4 | 29.3
AGGUCAACCACAGGAUAUGGCUAGCAUAGCUAGCCAGAAGGGUGGUCAUUUCCAUGUAAAUACAUGAGGAUCACCCAUGUAUCC |  |  | 126 | 41.1
GGGUACAUCGGAGGAUAUCAUGUAAAUACAUGAGGAUCACCCAUGUCGAUGGAGACAUCGGAGAUUGAGAAGGCCGACGUACCG |  |  | 187 | 9.15
AAUAUAAAGAGCUGGUACUCAAUAACAUGAGGAUCACCCAUGUAGGAUAUCAGCACGAUAAGUGCUGAGAAGGACAUCCAGCUC | 16.6 | 29.4 |  | 
CCUAAGCGAGGAUAUACAUGAGGAUCACCCAUGUCCGCGUUCAUGAGGUUAAGAUCUUGUAGAAGGCGCCAAAA | 33 | 161 |  | 
GCAUUGAUAACAGGAUAUAUGUAUCCUACAUGAGGAUCACCCAUGUAGGUGAUCAGCCGCGAUAAGUAGAAGGGUUAUCAAUGC |  |  | 18 | 13.7
GUUCUUCCUGUGAGGAUAUCCAUGUGUCGGUGUGUGGAGAAGGUACAUGAGGAUCACCCAUGUCACCCGCGUUU | 20.8 | 22.2 |  | 
GUGCGACAUGAGGAUCACCCAUGUGAGGAUAUCCCGGGCCGGGCUUUUGCCCGGCCCGGGAGAAGGCGCGUCGU | 68.4 | 70.7 |  | 
GAGUACUGAGGAUAUACAUGAGGAUCACCCAUGUGUUCCAGCUAGGAAACUAGCAAAAGUAGAAGGCAGUACUG | 19.5 | 156 |  | 
UCGUGGUUAGGAUAUACAUGAGGAUCACCCAUGUGUGGCAGGGAGCGCCGACGGGCUUGUAGAAGGGAUGCGCA | 40.4 | 39.6 |  | 
UGGUCAUGAUCAGGAUAUUAACAUGGGCUACAUUGAGAAGGGAUAGUGAGAUACGAACUGAACGACAUGAGGAUCACCCAUGUA |  |  | 59.7 | 44
AAACAGGGAGGAUAUACAUAGAUCCUCUAACCUAAUUGGUCACAUGAGGAUCACCCAUGUAGAAGGCCCUUAGG |  | 11.3 |  | 
CCAUAUAACUGAGGAUAUGAUCACCACUAACAUUCAGAAGGCAGACAUGAGGAUCACCCAUGUGAUUUCUCAAUAUUAUACAUC | 572 | 363 |  | 
CAGGUAGCUACAGGAUAUACACAGCUCAGUAAACUGAGCAAAAGAUCUACAUGAGGAUCACCCAUGUAGAAGGGUAGCUGCCUG | 17.1 | 18.2 |  | 
GCCAUCGCAUGAGGAUAUAAUCGGGUUUCCCGUUUAGAAGGCAUGUCAUAAGACAUGAGGAUCACCCAUGUAGUUAAGAUGGCA |  |  | 471 | 27
UCGUUUGUACUAGGAUAUACCGACGAAAGAUCAGUAGAAGGAGUAACAGACAUGAGGAUCACCCAUGUAUGGGUCCUUAAACAA | 35.8 | 217 |  | 
